# The source made the active and inactive calls. No cut-off for these calls is given here.
# What was measured:
# [1] = molecular target: T1, Peptidoglycan D,D-transpeptidase MrdA (Escherichia coli K-12) (UniProt P0AD65); assay: (§1) Inhibition of bocillin-FL binding to Escherichia coli K12 NusA-fused/His6-tagged PBP2 (57 to 615 residues) expressed in Escherichia coli BL21(DE3) preincubated for 30 mins followed by bocillin-FL addition by RT-fluorescence anisotropy method
# T1 sequence (whole entry): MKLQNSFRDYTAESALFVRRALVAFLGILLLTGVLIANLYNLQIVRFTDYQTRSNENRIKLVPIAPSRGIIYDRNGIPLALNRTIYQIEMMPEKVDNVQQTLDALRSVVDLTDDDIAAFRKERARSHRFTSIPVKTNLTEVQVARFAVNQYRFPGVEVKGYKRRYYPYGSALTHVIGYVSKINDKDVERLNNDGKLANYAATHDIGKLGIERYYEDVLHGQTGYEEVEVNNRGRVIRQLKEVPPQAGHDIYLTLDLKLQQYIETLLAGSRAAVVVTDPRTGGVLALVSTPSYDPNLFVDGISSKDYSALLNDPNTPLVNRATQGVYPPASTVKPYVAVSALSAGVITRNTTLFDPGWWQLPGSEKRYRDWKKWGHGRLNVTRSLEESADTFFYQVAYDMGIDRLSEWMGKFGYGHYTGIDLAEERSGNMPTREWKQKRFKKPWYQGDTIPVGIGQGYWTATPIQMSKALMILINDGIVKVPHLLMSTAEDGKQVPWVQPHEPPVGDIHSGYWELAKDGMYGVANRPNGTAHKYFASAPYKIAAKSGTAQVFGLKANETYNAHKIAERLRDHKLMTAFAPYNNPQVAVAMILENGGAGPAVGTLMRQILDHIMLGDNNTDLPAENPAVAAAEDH
# [2] = molecular target: T2, Penicillin-binding protein 1A (Escherichia coli K-12) (UniProt P02918); assay: Inhibition of Escherichia coli PBP1a
# T2 sequence (whole entry): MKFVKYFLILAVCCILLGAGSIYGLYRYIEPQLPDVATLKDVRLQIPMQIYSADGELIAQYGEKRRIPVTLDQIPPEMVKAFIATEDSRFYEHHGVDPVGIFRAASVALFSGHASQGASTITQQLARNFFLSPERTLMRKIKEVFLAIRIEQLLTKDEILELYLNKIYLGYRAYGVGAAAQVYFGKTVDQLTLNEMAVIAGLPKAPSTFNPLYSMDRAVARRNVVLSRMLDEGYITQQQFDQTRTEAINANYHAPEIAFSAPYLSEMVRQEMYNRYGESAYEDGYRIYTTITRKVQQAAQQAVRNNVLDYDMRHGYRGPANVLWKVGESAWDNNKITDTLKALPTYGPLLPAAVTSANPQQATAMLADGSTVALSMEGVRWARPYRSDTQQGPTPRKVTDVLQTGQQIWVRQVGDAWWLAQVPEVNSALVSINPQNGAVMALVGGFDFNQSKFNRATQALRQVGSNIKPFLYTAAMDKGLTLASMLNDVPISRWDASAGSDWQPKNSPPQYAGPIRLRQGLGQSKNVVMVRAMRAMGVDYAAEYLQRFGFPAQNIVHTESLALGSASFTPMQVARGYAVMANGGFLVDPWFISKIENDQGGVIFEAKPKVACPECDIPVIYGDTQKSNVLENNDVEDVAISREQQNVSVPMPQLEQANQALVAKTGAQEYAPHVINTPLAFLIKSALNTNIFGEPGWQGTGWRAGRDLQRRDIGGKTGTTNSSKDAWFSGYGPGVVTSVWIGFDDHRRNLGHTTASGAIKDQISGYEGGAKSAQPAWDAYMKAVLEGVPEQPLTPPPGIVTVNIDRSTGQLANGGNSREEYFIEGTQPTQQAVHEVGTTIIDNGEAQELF
# [3] = molecular target: T3, Penicillin-binding protein 1B (Escherichia coli K-12) (UniProt P02919); assay: Inhibition of Escherichia coli PBP1b
# T3 sequence (whole entry): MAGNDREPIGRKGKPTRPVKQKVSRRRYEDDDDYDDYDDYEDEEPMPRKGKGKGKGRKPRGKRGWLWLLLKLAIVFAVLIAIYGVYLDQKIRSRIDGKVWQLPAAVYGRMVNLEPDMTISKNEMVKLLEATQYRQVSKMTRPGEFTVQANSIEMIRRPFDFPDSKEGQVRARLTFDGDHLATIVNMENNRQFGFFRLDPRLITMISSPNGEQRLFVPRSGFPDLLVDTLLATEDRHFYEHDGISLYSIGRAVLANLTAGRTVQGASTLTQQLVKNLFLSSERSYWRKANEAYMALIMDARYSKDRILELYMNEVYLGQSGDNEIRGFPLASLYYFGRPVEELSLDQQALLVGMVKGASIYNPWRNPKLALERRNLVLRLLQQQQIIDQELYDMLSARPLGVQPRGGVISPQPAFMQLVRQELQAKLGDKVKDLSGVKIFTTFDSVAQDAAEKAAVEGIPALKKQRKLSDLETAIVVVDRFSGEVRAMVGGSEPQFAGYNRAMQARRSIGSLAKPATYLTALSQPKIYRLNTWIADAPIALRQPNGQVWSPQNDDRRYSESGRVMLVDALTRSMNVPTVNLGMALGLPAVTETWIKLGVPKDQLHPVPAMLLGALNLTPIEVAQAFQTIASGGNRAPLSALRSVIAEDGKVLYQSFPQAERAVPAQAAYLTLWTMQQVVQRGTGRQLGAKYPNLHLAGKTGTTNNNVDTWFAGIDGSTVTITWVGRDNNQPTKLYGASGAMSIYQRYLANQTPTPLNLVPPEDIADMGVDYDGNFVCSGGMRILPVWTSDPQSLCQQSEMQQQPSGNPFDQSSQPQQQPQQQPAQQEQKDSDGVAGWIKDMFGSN
# Escherichia coli [4] = assay: Inhibition of Escherichia coli PBP3
# Pseudomonas aeruginosa [5] = assay: Antibacterial activity against Pseudomonas aeruginosa UFR49 measured after 16 to 20 hrs by broth microdilution method; type: functional
# Escherichia coli [6] = assay: Antibacterial activity against Escherichia coli clinical isolates measured after 16 to 20 hrs by broth microdilution method; type: functional
# Method in brief: (§2)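 Broth microdilution MICs following CLSI M7-A7, run against genotyped carbapenem-resistant E. coli and P. aeruginosa strains.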
# Pseudomonas aeruginosa [7] = assay: Antibacterial activity against Pseudomonas aeruginosa clinical isolates measured after 16 to 20 hrs by broth microdilution method; type: functional; method in brief: as §2
# Escherichia coli [8] = assay: Antibacterial activity against Escherichia coli UFR39 measured after 16 to 20 hrs by broth microdilution method; type: functional; method in brief: as §2
# [9] = molecular target: T4, Peptidoglycan D,D-transpeptidase MrdA (Escherichia coli K-12, UniProt P0AD65); assay: as §1
# T4 sequence (P0AD65 whole entry): T1 sequence (whole entry)
# [10] = molecular target: T1, Peptidoglycan D,D-transpeptidase MrdA (Escherichia coli K-12); assay: Binding affinity to Escherichia coli K12 NusA-fused/His6-tagged PBP2 (57 to 615 residues) expressed in Escherichia coli BL21(DE3) assessed as melting temperature at protein to compound ratio of 1:10 measured after 30 mins using SYPRO orange dye by RT-PCR-based fluorescence assay (reference value: 47 +/- 0.5 degC)
# Method in brief: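 Thermal unfolding was monitored with SYPRO Orange dye in a real-time PCR instrument, at a protein/ligand ratio of 1/10. Tm was taken at the inflexion point of the denaturation curve and reported ±0.5 °C.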
# [11] = molecular target: T2, Penicillin-binding protein 1A (Escherichia coli K-12); assay: Inhibition of Escherichia coli PBP1a up to 200 uM
# [12] = molecular target: T3, Penicillin-binding protein 1B (Escherichia coli K-12); assay: Inhibition of Escherichia coli PBP1b up to 200 uM
# Escherichia coli [13] = assay: Inhibition of Escherichia coli PBP3 up to 200 uM
# [14] = molecular target: Penicillin-binding protein 1A (Pseudomonas aeruginosa PAO1) (UniProt Q07806); assay: Inhibition of Pseudomonas aeruginosa PBP1a up to 200 uM
# Penicillin-binding protein 1A (Pseudomonas aeruginosa PAO1), sequence (Q07806 whole entry): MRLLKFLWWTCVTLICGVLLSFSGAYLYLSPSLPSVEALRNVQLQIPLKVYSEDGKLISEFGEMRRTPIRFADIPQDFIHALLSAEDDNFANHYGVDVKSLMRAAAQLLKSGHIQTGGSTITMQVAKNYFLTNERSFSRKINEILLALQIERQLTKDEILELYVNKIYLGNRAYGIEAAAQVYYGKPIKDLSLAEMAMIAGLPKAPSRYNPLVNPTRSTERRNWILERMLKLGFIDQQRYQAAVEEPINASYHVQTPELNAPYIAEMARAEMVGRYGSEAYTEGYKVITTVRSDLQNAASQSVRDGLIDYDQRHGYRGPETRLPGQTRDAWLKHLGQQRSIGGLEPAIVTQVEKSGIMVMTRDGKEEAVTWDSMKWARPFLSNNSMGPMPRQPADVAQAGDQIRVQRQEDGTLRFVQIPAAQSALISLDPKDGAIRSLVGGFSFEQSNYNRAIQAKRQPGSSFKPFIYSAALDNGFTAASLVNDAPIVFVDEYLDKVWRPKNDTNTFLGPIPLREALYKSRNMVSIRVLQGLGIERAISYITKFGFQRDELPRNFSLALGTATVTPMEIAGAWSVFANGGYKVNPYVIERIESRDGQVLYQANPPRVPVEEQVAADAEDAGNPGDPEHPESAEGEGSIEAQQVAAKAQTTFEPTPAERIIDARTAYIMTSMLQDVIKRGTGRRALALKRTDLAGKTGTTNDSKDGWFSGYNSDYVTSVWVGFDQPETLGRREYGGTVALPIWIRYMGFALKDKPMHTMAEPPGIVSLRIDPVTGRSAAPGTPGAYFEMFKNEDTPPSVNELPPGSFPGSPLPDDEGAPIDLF
# [15] = molecular target: T5, Penicillin-binding protein 1B (Pseudomonas aeruginosa) (UniProt Q9X6W0); assay: Inhibition of Pseudomonas aeruginosa PBP1b up to 200 uM
# T5 sequence (whole entry): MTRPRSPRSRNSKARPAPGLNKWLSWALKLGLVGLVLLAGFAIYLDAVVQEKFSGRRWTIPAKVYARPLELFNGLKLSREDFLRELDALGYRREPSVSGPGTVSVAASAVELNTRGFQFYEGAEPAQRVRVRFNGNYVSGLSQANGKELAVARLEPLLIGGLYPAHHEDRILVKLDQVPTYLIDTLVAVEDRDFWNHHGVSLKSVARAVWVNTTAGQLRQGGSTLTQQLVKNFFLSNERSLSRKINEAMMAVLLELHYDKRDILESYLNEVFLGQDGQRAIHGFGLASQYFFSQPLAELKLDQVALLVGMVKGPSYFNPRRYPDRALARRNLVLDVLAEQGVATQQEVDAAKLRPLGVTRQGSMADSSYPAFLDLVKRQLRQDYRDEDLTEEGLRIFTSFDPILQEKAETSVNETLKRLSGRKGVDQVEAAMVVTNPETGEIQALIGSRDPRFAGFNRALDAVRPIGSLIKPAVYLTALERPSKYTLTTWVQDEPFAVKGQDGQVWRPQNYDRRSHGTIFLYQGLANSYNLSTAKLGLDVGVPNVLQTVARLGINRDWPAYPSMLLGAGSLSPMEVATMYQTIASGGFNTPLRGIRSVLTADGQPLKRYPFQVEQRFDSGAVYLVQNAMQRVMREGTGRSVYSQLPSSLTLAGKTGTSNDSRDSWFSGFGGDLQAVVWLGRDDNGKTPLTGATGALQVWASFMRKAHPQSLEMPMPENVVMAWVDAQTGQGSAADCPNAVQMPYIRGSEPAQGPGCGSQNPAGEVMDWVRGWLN
# [16] = molecular target: Penicillin-binding protein 3 (Pseudomonas aeruginosa) (UniProt Q51504); assay: Inhibition of Pseudomonas aeruginosa PBP3 up to 200 uM
# Penicillin-binding protein 3 (Pseudomonas aeruginosa), sequence (Q51504 as listed by the source): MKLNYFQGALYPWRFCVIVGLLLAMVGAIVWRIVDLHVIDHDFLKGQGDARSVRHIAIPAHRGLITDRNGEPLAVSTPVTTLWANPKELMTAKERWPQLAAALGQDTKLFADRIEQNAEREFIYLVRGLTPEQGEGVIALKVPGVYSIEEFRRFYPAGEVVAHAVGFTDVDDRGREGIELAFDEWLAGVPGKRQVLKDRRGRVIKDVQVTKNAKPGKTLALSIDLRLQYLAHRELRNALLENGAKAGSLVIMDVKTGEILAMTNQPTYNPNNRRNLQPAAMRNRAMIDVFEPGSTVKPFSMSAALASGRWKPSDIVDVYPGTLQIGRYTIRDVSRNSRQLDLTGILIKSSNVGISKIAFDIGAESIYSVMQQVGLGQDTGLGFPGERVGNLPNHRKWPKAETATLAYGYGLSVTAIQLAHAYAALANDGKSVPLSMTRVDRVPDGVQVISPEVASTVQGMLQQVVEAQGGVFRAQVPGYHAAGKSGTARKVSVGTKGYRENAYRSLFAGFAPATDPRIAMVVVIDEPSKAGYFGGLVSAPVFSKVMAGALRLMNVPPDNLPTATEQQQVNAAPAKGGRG
# [17] = molecular target: Beta-lactamase TEM (Bacteria) (UniProt P62593); assay: Inhibition of bacterial beta-lactamase TEM-1
# Beta-lactamase TEM (Bacteria), sequence (P62593 whole entry): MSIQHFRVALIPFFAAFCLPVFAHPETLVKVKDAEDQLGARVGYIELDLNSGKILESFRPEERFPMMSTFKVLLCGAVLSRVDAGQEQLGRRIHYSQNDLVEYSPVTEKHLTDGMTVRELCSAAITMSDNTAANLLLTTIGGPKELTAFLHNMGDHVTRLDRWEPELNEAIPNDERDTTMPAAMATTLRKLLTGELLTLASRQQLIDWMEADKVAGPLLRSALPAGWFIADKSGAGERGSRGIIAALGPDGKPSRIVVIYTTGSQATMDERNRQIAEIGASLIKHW
# Bacteria [18] = assay: Inhibition of bacterial beta-lactamase SHV-1
# Bacteria [19] = assay: Inhibition of bacterial beta-lactamase CTX-M-15
# Bacteria [20] = assay: Inhibition of bacterial beta-lactamase KPC-2
# Enterobacter cloacae = assay: Inhibition of Enterobacter cloacae P99 AmpC
# Bacteria [21] = assay: Inhibition of bacterial CMY-37
# Bacteria [22] = assay: Inhibition of bacterial OXA-15
# Bacteria [23] = assay: Inhibition of bacterial OXA-48
SMILES,inhibition [2],inhibition [3],inhibition (Escherichia coli [4]),MIC (Pseudomonas aeruginosa [5]) [µg/mL],MIC50 (Escherichia coli [6]) [µg/mL],MIC90 (Escherichia coli [6]) [µg/mL],MIC50 (Pseudomonas aeruginosa [7]) [µg/mL],MIC90 (Pseudomonas aeruginosa [7]) [µg/mL],MIC (Escherichia coli [8]) [µg/mL],IC50 [9] [nM],also measured
O=C(NNC(=O)[C@@H]1CC[C@@H]2CN1C(=O)N2OS(=O)(=O)O)[C@@H]1CCCNC1 [ZIDEBACTAM],,,,,32,> 32,8,16,,,
CC(C)(O/N=C(\C(=O)N[C@@H]1C(=O)N2C(C(=O)[O-])=C(C[n+]3ccccc3)CS[C@H]12)c1csc(N)n1)C(=O)O [CEFTAZIDIME],,,,64,> 32,> 32,> 32,> 32,> 256,,
O=C1N2CC=C(c3cnoc3)C(C2)N1OS(=O)(=O)[O-].[Na+] (stereo not drawn),,,,> 32,,,,,,17,
O=C1N2CCCC(C2)N1OS(=O)(=O)[O-].[Na+] (stereo not drawn),inactive,inactive,inactive,> 32,,,,,> 32,> 200000,
O=C1N2CC=CC(C2)N1OS(=O)(=O)[O-].[Na+] (stereo not drawn),inactive,inactive,inactive,> 32,,,,,16,570,
O=C1N2CC=C(c3cnco3)C(C2)N1OS(=O)(=O)[O-].[Na+] (stereo not drawn),inactive,inactive,inactive,> 32,,,,,4,25,
C[C@@H](O)[C@H]1C(=O)N2C(C(=O)O)=C(S[C@@H]3CN[C@H](C(=O)N(C)C)C3)[C@H](C)[C@H]12 [MEROPENEM],,,,,0.5,> 32,8,> 32,128,,
O=C1N2CC=C(c3ncco3)C(C2)N1OS(=O)(=O)[O-].[Na+] (stereo not drawn),,,,> 32,,,,,,,

# Second part, led by results:
inhibition [2],inhibition [3],inhibition (Escherichia coli [4]),MIC (Pseudomonas aeruginosa [5]) [µg/mL],MIC50 (Escherichia coli [6]) [µg/mL],MIC90 (Escherichia coli [6]) [µg/mL],MIC50 (Pseudomonas aeruginosa [7]) [µg/mL],MIC90 (Pseudomonas aeruginosa [7]) [µg/mL],MIC (Escherichia coli [8]) [µg/mL],IC50 [9] [nM],SMILES,also measured
inactive,inactive,inactive,> 32,,,,,,,O=C1N2CC=C(c3ccccn3)C(C2)N1OS(=O)(=O)[O-].[Na+] (stereo not drawn),inhibition [1]: Active
inactive,inactive,inactive,> 32,,,,,,,O=C1N2CC=C(c3cccnc3)C(C2)N1OS(=O)(=O)[O-].[Na+] (stereo not drawn),inhibition [1]: Active
,,,> 32,32,> 32,> 32,> 32,16 to 32,590,NC(=O)[C@@H]1CC[C@@H]2CN1C(=O)N2OS(=O)(=O)[O-].[Na+] [AVIBACTAM SODIUM],
inactive,inactive,inactive,> 32,,,,,,,O=C1N2CC=C(c3ccncc3)C(C2)N1OS(=O)(=O)[O-].[Na+] (stereo not drawn),inhibition [1]: Active
inactive,inactive,inactive,2,0.031,> 32,1,16,0.016,10,NC[C@@H]1C=C(c2cnco2)[C@@H]2CN1C(=O)N2OS(=O)(=O)O (relative stereo),Tm [10]: 55.5 °C; inhibition [11]: inactive; inhibition [12]: inactive; inhibition (Escherichia coli [13]): inactive; inhibition [14]: inactive; inhibition [15]: inactive; inhibition [16]: inactive; inhibition [17]: Active; inhibition (Bacteria [18]): Active; inhibition (Bacteria [19]): Active; inhibition (Bacteria [20]): Active; inhibition (Enterobacter cloacae): Active; inhibition (Bacteria [21]): Active; inhibition (Bacteria [22]): Active; inhibition (Bacteria [23]): Active
